Values after ≈ are worked out from the molar mass of the structure shown. Active and inactive are the calls of the source. The calls are words filed in the database; no cut-off is given here.
What was measured:
[1] = Lipophilicity, log D of the compound at pH 7.4 by HPLC method; format: physicochemical; conditions: buffer
Summary of the method: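 LogD measured experimentally at pH 7.4 by an HPLC method.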

[2] = Half life in human hepatocytes at 2 uM by LCMS analysis; format: ADME, cell-based, Hepatocyte
Summary of the method: (§1)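 Test compound incubated with human hepatocytes. Intrinsic clearance and half-life derived from compound disappearance.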

Hepatocyte = assay: Intrinsic clearance in human hepatocytes at 2 uM by LCMS analysis; format: ADME, cell-based; summary of the method: as §1
[3] = Clearance in Beagle dog at 1 umol/kg, iv and 2 umol/kg, po; format: ADME, organism-based, Canis lupus familiaris; conditions: in vivo
Summary of the method: (§2)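 Fasted male Beagle dogs dosed iv or po (iv N = 5, po N = 4). Plasma concentrations analysed by noncompartmental analysis to give CL, Vss and oral F.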

[4] = Fraction unbound in dog plasma after 18 hrs at 37 degC after 18 hrs; format: ADME, cell-free, Canis lupus familiaris
Summary of the method: (§3)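 Human and dog plasma. Fraction unbound measured by equilibrium dialysis, 18 h at 37 °C, reported as % unbound.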

[5] = Antiplatelet activity against human platelet assessed as inhibition of ADP-induced whole blood aggregation by impedance aggregometry
[6] = Solubility of the compound in DMSO/HBSS at pH 7.4; format: physicochemical
Summary of the method: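 Compound from DMSO stock added to HBSS buffer. Solubility measured at pH 7.4.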

[7] = Antiplatelet activity against human platelet assessed as inhibition of collagen-induced platelet rich plasma aggregation by light transmission aggregometry; format: functional, cell-free
Summary of the method: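 Human platelet rich plasma stimulated with collagen. Aggregation read by light transmission aggregometry in an in-house 96-well plate format.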

[8] = Half life in iv dosed healthy volunteers plasma; format: ADME, organism-based; conditions: human
[9] = Volume of distribution in iv dosed healthy volunteers; format: ADME, organism-based; conditions: human, in vivo
[10] = Volume of distribution at steady state in Beagle dog at 1 umol/kg, iv and 2 umol/kg, po; format: ADME, organism-based, Canis lupus familiaris; conditions: in vivo, read-out: Vdss; summary of the method: as §2
[11] = Fraction unbound in human plasma after 18 hrs at 37 degC after 18 hrs; format: ADME, cell-free; summary of the method: as §3
[12] = Apparent permeability across apical to basolateral side of human Caco2 cells at 10 uM at pH 6.5 by LC-tandem MS analysis; format: ADME, cell-based; conditions: Caco-2, pH 6.5
Summary of the method: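 Caco-2 monolayers, apical-to-basolateral transport at pH 6.5. Result given as apparent permeability (Papp).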

CHO = assay: Inhibition of human IKs channel expressed in CHO cells at 20.4 +/- 2.4 uM by patch clamp assay; format: cell-based
[13] = Antiplatelet activity against dog platelet assessed as inhibition of ADP-induced whole blood aggregation by impedance aggregometry; conditions: Canis lupus familiaris
[14] = target: Voltage-dependent T-type calcium channel subunit alpha-1H (Homo sapiens) (UniProt O95180); assay: Inhibition of human Cav3.2 channel expressed in CHO cells at 20.4 +/- 2.4 uM by patch clamp assay; format: cell-based
Canis familiaris [15] = species: Canis familiaris; assay: Ex vivo antiplatelet activity in Beagle dog assessed as inhibition of ADP-induced platelet aggregation; format: functional, Canis lupus familiaris
Summary of the method: (§4)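 Anaesthetized dogs in a modified Folts' model. Saline vehicle given first, then consecutive iv doses over 30 min periods (bolus 0.03–1.3 µg/kg plus infusion 0.005–0.24 µg/kg/min). Measured: cyclic flow reductions, bleeding time, blood loss, ex vivo ADP-induced whole blood aggregation (Multiplate), and plasma exposure, related by PKPD.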

[16] = target: Sodium channel protein type 2 subunit alpha (Homo sapiens) (UniProt Q99250); assay: Inhibition of human Nav1.2 channel expressed in CHO cells at 20.4 +/- 2.4 uM by patch clamp assay; format: cell-based
Sodium channel protein type 2 subunit alpha (Homo sapiens), sequence (Q99250 whole entry, looked up): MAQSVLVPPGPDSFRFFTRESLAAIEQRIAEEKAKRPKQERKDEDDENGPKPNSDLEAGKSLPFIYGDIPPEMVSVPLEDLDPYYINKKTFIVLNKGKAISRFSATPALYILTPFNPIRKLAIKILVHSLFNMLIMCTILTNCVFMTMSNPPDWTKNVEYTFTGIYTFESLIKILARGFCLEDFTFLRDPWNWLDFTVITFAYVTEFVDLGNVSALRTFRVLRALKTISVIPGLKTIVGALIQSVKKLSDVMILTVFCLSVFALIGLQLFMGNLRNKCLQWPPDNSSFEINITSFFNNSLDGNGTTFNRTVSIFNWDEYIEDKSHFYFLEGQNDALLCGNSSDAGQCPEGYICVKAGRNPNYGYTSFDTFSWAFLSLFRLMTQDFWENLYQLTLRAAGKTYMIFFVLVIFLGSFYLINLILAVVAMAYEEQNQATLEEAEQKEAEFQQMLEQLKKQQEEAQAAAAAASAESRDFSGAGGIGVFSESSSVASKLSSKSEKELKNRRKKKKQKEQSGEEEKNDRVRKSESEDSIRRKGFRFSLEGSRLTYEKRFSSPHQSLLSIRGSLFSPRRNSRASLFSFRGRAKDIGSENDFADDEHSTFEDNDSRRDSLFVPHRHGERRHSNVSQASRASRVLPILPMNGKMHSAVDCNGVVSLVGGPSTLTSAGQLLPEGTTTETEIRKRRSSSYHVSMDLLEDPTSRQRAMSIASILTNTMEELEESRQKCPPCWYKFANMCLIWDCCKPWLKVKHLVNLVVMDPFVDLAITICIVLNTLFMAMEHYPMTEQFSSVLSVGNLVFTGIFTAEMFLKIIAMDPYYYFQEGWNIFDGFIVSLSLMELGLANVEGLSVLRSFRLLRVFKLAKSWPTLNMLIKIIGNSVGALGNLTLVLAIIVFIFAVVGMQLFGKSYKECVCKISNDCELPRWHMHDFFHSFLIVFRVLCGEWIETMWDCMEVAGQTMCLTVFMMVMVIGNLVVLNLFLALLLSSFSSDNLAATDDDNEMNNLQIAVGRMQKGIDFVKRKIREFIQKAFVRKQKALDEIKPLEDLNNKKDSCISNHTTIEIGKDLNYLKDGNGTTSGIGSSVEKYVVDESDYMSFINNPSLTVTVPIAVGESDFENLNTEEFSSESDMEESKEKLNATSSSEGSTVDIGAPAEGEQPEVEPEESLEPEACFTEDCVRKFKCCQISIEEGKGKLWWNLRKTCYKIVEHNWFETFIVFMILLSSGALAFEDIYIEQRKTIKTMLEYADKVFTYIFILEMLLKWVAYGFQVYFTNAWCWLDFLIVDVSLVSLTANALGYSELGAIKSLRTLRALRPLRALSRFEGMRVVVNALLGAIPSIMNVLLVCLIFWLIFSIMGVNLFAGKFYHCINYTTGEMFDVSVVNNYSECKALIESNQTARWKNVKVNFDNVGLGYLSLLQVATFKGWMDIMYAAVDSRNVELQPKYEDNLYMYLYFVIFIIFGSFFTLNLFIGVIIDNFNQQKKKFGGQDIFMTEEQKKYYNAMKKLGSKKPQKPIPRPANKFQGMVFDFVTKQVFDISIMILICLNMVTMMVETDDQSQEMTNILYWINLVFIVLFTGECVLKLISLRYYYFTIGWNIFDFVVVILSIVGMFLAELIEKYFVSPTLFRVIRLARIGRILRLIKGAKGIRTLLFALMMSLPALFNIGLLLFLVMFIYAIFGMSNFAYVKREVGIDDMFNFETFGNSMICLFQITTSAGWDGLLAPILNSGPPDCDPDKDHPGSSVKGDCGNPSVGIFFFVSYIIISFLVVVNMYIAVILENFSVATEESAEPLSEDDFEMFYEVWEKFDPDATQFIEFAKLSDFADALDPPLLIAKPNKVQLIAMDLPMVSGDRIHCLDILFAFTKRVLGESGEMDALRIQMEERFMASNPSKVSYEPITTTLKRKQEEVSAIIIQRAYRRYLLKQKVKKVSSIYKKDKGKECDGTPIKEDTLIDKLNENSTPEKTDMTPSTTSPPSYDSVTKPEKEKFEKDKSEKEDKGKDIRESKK

Canis familiaris [17] = assay: Inhibition of ADP-induced platelet aggregation in iv dosed Beagle dog assessed as blood loss volume; format: organism-based, Canis lupus familiaris; conditions: in vivo; summary of the method: as §4
[18] = target: T1, A-type voltage-gated potassium channel KCND3 (Homo sapiens, UniProt Q9UK17); assay: Inhibition of human Kv4.3 channel expressed in CHO cells at 20.4 +/- 2.4 uM by patch clamp assay; format: cell-based
T1 sequence (Q9UK17 whole entry): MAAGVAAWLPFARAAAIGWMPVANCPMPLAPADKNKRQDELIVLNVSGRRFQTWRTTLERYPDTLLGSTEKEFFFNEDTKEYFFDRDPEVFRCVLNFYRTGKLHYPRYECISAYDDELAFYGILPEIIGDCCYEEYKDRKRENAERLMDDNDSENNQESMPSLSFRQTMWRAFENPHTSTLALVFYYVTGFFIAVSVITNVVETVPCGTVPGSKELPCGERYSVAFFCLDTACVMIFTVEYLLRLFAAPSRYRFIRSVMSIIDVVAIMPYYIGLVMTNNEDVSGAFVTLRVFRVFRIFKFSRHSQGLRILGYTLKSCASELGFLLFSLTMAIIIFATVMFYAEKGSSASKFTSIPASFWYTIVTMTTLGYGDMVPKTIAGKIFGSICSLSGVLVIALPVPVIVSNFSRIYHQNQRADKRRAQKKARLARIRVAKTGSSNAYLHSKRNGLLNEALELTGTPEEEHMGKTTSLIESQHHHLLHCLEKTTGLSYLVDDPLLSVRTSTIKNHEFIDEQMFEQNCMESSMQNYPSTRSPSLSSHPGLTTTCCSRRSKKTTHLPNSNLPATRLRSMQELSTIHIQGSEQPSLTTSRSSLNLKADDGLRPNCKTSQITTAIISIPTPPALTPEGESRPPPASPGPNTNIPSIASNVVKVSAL

[19] = target: Voltage-gated inwardly rectifying potassium channel KCNH2 (Homo sapiens, UniProt Q12809); assay: Inhibition of human ERG channel expressed in CHO cells at 20.4 +/- 2.4 uM by patch clamp assay; format: cell-based
[20] = target: T2, Phosphatidylinositol 4,5-bisphosphate 3-kinase catalytic subunit delta isoform (Homo sapiens, UniProt O00329); assay: Inhibition of human recombinant PI3Kdelta assessed as PIP3 production by AlphaScreen assay
T2 sequence (O00329 whole entry): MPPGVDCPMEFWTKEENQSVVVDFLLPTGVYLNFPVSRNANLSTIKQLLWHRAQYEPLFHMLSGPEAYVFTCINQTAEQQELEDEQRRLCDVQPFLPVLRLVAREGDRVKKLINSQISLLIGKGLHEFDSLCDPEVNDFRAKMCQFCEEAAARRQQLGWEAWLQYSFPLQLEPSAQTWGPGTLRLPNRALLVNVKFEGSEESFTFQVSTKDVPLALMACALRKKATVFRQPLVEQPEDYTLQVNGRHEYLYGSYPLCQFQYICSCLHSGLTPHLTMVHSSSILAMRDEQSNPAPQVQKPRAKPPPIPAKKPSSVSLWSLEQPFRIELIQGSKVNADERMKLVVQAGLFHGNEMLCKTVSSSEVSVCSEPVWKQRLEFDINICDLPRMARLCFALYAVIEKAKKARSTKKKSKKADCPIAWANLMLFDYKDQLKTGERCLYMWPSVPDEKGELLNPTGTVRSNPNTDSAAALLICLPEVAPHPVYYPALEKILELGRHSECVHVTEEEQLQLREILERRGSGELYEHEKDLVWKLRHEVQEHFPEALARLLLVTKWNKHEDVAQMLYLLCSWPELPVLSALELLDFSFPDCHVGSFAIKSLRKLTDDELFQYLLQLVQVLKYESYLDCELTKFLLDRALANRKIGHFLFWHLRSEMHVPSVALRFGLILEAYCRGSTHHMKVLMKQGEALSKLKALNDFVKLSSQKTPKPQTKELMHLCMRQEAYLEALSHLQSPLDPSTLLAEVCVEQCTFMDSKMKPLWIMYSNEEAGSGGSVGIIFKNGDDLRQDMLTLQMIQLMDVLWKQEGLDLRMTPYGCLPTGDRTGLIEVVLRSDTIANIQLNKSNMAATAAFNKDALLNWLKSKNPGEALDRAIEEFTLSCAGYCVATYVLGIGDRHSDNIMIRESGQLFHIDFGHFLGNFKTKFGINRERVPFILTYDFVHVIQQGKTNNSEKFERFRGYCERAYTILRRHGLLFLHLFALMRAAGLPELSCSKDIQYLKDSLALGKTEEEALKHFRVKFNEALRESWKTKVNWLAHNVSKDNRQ

[21] = target: Voltage-dependent L-type calcium channel subunit beta-2 (Homo sapiens) (UniProt Q08289); assay: Inhibition of human CACNB2 channel expressed in CHO cells at 20.4 +/- 2.4 uM by patch clamp assay; format: cell-based
Voltage-dependent L-type calcium channel subunit beta-2 (Homo sapiens), sequence (Q08289 whole entry): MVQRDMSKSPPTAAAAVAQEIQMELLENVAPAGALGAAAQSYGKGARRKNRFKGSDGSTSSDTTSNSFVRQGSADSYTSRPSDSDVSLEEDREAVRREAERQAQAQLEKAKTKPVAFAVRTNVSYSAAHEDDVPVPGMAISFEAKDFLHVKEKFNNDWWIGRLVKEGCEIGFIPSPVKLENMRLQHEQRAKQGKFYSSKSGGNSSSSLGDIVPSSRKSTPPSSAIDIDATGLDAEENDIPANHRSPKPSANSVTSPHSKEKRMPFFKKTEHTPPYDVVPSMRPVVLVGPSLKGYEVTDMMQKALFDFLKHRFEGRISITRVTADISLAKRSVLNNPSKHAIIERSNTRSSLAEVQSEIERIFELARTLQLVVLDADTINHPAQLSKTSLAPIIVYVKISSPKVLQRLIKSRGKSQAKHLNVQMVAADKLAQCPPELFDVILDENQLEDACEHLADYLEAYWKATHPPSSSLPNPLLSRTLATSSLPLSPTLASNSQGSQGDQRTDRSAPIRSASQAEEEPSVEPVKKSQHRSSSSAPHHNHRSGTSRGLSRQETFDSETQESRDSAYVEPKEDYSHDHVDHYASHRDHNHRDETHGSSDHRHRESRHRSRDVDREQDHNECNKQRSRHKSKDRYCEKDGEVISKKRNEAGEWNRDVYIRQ

[22] = Oral bioavailability in Beagle dog at 2 umol/kg; format: ADME, organism-based, Canis lupus familiaris; conditions: in vivo; summary of the method: as §2
[23] = target: Sodium channel protein type 5 subunit alpha (Homo sapiens, UniProt Q14524); assay: Inhibition of human Nav1.5 channel expressed in CHO cells at 20.4 +/- 2.4 uM by patch clamp assay; format: cell-based
Rattus norvegicus = species: Rattus norvegicus; assay: Effect on insulin resistance in Sprague-Dawley rat assessed as HOMA-index at maximum compound concentration; format: ADME, organism-based; conditions: in vivo
Summary of the method: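 Sprague-Dawley rats given compound. Relative HOMA insulin resistance index (plasma glucose × plasma insulin) compared with baseline and related to plasma concentration.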

Canis familiaris [24] = assay: Inhibition of ADP-induced platelet aggregation in iv dosed Beagle dog assessed as bleeding time; format: organism-based, Canis lupus familiaris; conditions: in vivo; summary of the method: as §4
[25] = target: Phosphatidylinositol 4,5-bisphosphate 3-kinase catalytic subunit gamma isoform (Homo sapiens, UniProt P48736); assay: Inhibition of human recombinant PI3Kgamma assessed as PIP3 production by AlphaScreen assay
[26] = target: Voltage-dependent calcium channel subunit alpha-2/delta-1 (Homo sapiens) (UniProt P54289); assay: Inhibition of human CACNA2D1 channel expressed in CHO cells at 20.4 +/- 2.4 uM by patch clamp assay; format: cell-based
[27] = target: Voltage-dependent L-type calcium channel subunit alpha-1C (Homo sapiens, UniProt Q13936); assay: Inhibition of human CACNA1C channel expressed in CHO cells at 20.4 +/- 2.4 uM by patch clamp assay; format: cell-based
[28] = target: Voltage-dependent N-type calcium channel subunit alpha-1B (Homo sapiens) (UniProt Q00975); assay: Inhibition of human Cav2.2 channel expressed in CHO cells at 20.4 +/- 2.4 uM by patch clamp assay; format: cell-based
Voltage-dependent N-type calcium channel subunit alpha-1B (Homo sapiens), sequence (Q00975 whole entry, looked up): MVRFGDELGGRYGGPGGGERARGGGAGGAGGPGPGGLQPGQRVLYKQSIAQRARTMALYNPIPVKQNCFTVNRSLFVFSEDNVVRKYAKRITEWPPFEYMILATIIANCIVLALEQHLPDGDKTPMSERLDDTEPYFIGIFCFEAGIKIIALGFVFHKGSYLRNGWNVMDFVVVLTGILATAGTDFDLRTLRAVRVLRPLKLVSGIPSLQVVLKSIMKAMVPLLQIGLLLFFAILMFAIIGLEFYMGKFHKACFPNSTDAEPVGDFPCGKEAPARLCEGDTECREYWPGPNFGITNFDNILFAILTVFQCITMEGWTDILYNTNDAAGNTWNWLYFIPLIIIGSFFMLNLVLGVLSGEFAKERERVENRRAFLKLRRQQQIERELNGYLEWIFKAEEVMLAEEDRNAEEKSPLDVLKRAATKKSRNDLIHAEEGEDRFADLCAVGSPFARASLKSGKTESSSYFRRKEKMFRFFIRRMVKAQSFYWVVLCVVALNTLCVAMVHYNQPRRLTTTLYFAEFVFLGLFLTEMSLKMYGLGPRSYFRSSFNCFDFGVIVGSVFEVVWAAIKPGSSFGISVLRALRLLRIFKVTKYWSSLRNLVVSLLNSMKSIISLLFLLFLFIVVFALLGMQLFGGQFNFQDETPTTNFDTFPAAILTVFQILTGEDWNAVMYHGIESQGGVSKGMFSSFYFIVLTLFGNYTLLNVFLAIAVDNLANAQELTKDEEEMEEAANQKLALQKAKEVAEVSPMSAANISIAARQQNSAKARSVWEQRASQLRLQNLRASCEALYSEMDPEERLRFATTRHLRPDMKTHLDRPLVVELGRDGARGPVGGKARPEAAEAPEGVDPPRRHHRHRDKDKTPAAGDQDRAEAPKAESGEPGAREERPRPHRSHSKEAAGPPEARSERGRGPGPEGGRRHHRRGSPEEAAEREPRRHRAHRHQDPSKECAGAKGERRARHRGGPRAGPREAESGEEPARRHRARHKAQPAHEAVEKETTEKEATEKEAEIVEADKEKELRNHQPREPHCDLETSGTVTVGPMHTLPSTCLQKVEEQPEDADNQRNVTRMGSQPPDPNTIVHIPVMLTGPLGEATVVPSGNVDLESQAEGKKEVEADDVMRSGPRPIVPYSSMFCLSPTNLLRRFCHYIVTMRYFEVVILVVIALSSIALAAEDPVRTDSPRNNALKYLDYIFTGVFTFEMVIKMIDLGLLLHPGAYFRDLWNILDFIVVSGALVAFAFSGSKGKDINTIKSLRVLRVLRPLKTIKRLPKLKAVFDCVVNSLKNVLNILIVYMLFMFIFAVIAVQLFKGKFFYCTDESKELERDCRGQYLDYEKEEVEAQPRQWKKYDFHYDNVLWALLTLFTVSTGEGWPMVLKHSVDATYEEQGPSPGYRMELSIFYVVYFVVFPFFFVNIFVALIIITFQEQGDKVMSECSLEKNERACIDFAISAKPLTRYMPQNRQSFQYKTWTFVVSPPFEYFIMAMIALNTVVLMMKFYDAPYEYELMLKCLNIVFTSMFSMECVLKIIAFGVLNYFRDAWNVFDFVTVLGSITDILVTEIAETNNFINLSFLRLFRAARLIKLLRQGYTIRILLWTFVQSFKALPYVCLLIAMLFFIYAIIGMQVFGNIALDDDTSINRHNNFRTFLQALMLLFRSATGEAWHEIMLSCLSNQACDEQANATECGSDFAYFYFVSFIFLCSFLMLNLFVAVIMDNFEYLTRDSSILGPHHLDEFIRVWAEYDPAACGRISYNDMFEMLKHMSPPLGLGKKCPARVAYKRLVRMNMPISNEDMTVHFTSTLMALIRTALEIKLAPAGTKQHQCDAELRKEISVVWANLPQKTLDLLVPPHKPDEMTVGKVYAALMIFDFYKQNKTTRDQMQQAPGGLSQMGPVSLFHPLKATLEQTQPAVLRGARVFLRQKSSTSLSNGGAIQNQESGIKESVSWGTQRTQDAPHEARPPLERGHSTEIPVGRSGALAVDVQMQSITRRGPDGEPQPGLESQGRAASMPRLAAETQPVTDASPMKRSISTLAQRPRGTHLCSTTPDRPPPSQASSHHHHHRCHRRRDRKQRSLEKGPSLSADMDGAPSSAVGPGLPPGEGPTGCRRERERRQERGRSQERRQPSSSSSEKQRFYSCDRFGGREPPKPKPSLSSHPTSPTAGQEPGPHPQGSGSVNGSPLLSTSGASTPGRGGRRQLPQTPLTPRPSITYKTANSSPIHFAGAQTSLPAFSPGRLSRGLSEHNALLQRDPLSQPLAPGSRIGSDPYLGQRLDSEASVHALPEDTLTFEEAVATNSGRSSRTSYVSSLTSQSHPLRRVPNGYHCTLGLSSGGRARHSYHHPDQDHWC

Cc1cc([C@@H](C)Nc2ccccc2C(=O)O)c2nc(N3CCOCC3)cc(=O)n2c1 [AZD-6482]
logD [1]: 0.75 | half-life at 2 µM [2]: 40 min | Intrinsic clearance (CLint) (Hepatocyte): 17.5 µL/min | clearance [3]: 17 mL/min/kg | fraction unbound at 18 h [4]: 0.1 | IC50 [5]: 270 nM | solubility [6]: 100 µM (≈ 40.8 µg/mL) | IC50 [7]: 280 nM | half-life [8]: 5 min | Vd [9]: 40 L | Vd [10]: 14 L/kg | fraction unbound at 18 h [11]: 0.08 | Papp A→B at 10 µM [12]: 18 ×10⁻⁶ cm/s

C[C@@H](Oc1ccccc1)c1cc(C(=O)N(C)CCO)cn2c(=O)cc(N3CCOCC3)nc12
inhibition (CHO): inactive | half-life at 2 µM [2]: > 173 min | IC50 [13]: 950 nM | inhibition [14]: inactive | clearance [3]: 8 mL/min/kg | fraction unbound at 18 h [4]: 0.42 | EC80 (Canis familiaris [15]): 690 nM | inhibition [16]: inactive | fold change (FC) (Canis familiaris [17]): 3.5 | IC50 [5]: 1200 nM | inhibition (INH) [18]: Not Active | inhibition (INH) [19]: Not Active | IC50 [20]: 400 nM | inhibition [21]: inactive | bioavailability [22]: 31% | inhibition (INH) [23]: Not Active | Activity (Rattus norvegicus): Non-toxic | fold change (FC) (Canis familiaris [24]): 3.5 | IC50 [25]: 83000 nM | inhibition [26]: inactive | solubility [6]: > 1800 µM | IC50 [7]: 210 nM | inhibition (INH) [27]: Not Active | Vd [10]: 1.2 L/kg | inhibition [28]: inactive | fraction unbound at 18 h [11]: 0.26

— ChEMBL document CHEMBL3352617, “Discovery of 9-(1-phenoxyethyl)-2-morpholino-4-oxo-pyrido[1,2-a]pyrimidine-7-carboxamides as oral PI3Kβ inhibitors, useful as antiplatelet agents” (Bioorg Med Chem Lett, 2014)
